pIC50: −log10 of the molar value.
How the values were obtained:
[1] = Half life in CD1 mouse at 10 mg/kg, po administered via gavage by LC/MS/MS analysis; format: ADME, organism-based; details: in vivo
Procedure, shortened: (§1)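 Mouse pharmacokinetics after oral dosing at 10 or 50 mg/kg. The 10 mg/kg dose was given in 10% HPbCD + 5% dextrose in WFI at pH 4. The 50 mg/kg dose was given in 5% SBECD in WFI at pH 2. Plasma exposure (AUC), half-life and oral bioavailability were derived.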

JAK2 = JAK2 (Homo sapiens, UniProt O60674); assay: Inhibition of catalytic recombinant human GST-tagged JAK2 expressed in baculovirus at 1 uM
Sequence of JAK2 (O60674 whole entry): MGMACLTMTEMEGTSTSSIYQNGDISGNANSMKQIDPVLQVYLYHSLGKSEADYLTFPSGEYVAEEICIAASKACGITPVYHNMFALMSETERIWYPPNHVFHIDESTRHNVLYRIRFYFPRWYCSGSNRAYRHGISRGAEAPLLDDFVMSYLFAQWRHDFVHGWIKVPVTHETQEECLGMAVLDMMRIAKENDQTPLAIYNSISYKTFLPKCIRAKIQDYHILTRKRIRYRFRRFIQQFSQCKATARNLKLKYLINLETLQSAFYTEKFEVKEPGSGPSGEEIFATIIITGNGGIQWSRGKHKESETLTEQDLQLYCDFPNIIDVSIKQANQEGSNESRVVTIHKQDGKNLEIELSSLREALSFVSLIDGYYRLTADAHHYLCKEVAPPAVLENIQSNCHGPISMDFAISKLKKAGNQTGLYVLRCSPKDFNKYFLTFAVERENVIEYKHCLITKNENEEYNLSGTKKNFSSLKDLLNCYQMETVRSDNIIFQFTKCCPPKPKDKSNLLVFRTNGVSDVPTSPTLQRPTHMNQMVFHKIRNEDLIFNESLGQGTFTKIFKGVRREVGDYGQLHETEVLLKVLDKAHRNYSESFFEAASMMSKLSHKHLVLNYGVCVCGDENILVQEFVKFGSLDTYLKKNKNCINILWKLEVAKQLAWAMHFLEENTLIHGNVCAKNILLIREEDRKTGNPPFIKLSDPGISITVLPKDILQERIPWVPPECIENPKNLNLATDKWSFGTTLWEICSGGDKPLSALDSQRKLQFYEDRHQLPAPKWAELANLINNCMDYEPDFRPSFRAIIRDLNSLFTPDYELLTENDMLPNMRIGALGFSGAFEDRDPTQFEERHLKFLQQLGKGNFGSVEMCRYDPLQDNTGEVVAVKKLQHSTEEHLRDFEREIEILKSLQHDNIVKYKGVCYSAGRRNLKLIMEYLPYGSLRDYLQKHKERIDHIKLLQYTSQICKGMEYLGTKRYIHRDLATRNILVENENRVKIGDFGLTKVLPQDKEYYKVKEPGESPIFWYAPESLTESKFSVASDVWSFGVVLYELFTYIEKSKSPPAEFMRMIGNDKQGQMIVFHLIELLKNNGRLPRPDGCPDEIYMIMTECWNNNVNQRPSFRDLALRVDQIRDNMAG
Procedure, shortened: (§2)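 Kinase panel of 386 kinases, each screened at a single concentration of 1 μM.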

[2] = Protein binding in CD1 mouse plasma assessed as unbound fraction; format: ADME, cell-free
[3] = molecular target: T1, Tyrosine-protein kinase JAK3 (Homo sapiens) (UniProt P52333); assay: Inhibition of recombinant human GST-tagged JAK3 (781 to 1124 residues) expressed in baculovirus at 1 uM
T1 sequence (whole entry): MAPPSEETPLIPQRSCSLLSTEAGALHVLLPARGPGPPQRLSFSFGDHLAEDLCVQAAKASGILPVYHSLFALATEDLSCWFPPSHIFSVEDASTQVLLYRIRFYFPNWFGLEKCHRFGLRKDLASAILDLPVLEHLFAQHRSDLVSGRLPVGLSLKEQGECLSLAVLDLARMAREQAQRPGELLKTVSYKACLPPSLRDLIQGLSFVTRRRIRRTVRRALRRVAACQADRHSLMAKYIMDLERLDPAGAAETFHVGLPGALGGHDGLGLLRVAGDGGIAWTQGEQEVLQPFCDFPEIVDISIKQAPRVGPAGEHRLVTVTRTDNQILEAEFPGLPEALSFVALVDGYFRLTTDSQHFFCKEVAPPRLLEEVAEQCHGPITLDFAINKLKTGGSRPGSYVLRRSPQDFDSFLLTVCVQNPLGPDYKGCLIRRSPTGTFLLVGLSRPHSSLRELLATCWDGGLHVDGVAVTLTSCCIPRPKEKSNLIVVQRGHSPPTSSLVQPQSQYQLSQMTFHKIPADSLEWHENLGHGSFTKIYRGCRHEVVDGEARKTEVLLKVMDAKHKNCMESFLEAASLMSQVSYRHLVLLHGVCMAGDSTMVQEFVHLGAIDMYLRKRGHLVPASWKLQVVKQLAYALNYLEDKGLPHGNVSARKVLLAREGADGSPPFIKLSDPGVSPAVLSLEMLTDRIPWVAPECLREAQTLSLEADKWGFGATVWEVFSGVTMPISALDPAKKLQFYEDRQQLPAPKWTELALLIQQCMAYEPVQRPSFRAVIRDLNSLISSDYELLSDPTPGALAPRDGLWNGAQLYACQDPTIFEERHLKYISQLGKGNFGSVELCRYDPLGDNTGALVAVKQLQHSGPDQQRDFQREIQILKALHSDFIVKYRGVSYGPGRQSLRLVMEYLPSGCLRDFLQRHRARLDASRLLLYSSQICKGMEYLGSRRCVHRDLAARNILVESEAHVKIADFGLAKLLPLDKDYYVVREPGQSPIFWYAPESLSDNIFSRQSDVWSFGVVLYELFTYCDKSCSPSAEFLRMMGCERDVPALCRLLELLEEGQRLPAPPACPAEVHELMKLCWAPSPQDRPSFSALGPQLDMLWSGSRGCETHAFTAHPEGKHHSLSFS
Procedure, shortened: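 Single-concentration screen at 1 μM across a panel of 386 kinases to profile broad kinase selectivity.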

[4] = AUC in CD1 mouse at 50 mg/kg, po administered via gavage by LC/MS/MS analysis; format: ADME, organism-based; details: in vivo; procedure, shortened: as §1
[5] = Volume of distribution at steady state in CD1 mouse at 3 mg/kg, iv by LC/MS/MS analysis; format: ADME, organism-based; details: in vivo, read-out: Vdss
Procedure, shortened: (§3)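 Mouse pharmacokinetics after a single iv dose of 3 mg/kg in 10% HPbCD + 5% dextrose in WFI at pH 4. Plasma clearance, half-life and steady-state volume of distribution were derived.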

Mus musculus = assay: Time above EC50 for inhibition of JAK1 in CD1 mouse at 50 mg/kg, po administered via gavage; details: in vivo
[6] = Half life in CD1 mouse at 3 mg/kg, iv by LC/MS/MS analysis; format: ADME, organism-based; details: in vivo; procedure, shortened: as §3
[7] = molecular target: T2, Serine/threonine-protein kinase D1 (Homo sapiens) (UniProt Q15139); assay: Inhibition of recombinant human full length GST-tagged PRKD1 expressed in baculovirus at 1 uM; procedure, shortened: as §2
T2 sequence (whole entry): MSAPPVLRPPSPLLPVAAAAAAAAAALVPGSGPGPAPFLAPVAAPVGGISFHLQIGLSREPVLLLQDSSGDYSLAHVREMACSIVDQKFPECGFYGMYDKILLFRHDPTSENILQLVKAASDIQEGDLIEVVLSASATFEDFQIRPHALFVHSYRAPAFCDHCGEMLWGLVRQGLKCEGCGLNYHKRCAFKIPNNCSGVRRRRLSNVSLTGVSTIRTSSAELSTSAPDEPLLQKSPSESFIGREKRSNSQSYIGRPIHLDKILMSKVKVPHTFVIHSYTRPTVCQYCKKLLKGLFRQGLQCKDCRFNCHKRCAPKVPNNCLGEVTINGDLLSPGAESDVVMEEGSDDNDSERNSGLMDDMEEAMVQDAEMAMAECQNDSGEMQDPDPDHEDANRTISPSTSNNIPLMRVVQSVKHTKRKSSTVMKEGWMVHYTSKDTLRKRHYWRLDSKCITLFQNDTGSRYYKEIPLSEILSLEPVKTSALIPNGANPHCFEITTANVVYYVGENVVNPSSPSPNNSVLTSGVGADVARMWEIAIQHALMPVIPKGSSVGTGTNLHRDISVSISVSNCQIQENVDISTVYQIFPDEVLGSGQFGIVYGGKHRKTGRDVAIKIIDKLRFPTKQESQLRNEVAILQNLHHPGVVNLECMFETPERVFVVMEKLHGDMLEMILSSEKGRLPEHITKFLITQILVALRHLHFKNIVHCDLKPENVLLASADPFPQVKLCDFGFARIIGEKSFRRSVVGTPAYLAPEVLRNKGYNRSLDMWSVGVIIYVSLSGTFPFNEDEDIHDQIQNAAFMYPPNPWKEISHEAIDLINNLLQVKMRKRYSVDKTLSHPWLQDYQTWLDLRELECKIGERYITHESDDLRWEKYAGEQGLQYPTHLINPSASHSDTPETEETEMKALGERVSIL

[8] = molecular target: Tyrosine-protein kinase JAK2 (Homo sapiens, UniProt O60674); assay: Inhibition of recombinant human JAK2 (831 to 1132 residues) expressed in insect cells using 5FAM-GEEPLYWSFPAKKK-NH2 as substrate after 10 mins by caliper assay
Sequence of Tyrosine-protein kinase JAK2 (O60674 whole entry, the tested form may be a part): as the sequence (O60674 whole entry) above
Procedure, shortened: (§4)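 Biochemical kinase inhibition IC50 measured at 5 mM ATP. Values are the geometric mean of at least two independent experiments.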

[9] = molecular target: T3, Tyrosine-protein kinase JAK3 (Homo sapiens, UniProt P52333); assay: Inhibition of recombinant human JAK3 (781 to 1124 residues) expressed in insect cells using 5FAM-GEEPLYWSFPAKKK-NH2 as substrate after 10 mins by caliper assay; procedure, shortened: as §4
T3 sequence (P52333 whole entry): T1 sequence (whole entry)

CC[C@@H](C)Nc1nc(Nc2cc(N3C[C@@H]4C[C@H]3CN4C)cnc2F)ncc1C
half-life [1]: 4.7 h | inhibition at 1 µM (JAK2): 31% | fraction unbound [2]: 0.15 | inhibition [3]: 46% | AUC [4]: 18.9 µM·h | Vd [5]: 10.3 L/kg | Time (Mus musculus): 12 h | half-life [6]: 2.4 h | inhibition [7]: 73% | pIC50 [8]: < 4.52 | pIC50 [9]: < 4.52

Reference: ChEMBL document CHEMBL4138312 (J Med Chem, 2018)
